GI50 and Fold change data for 16 compounds are collected here from ChEMBL document CHEMBL1143913, “Pyrimidinone-peptoid hybrid molecules with distinct effects on molecular chaperone function and cell proliferation” (Bioorg Med Chem, 2008).

For one experiment, the system named is SK-BR-3. Kind of experiment: Antiproliferative activity against human SK-BR3 cells after 96 hrs by MTS assay. Type of experiment: functional. The following applies: SK-BR-3, 96 h. The procedure, abridged: (§1)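 Cells were kept in exponential growth in DMEM with 10% FBS, 1% penicillin and 1% glutamine, seeded at 4,000 per well and grown 48 h, with a time-zero plate counted. They were then exposed for 72 h to DMSO (1 v/v) or a concentration range in quadruplicate. Cell number was read by MTS/N-methylphenazine methylsulfate absorbance at 490 minus 630 nm. GI50 is relative to DMSO over the 72 h or 96 h period, and values above 50 µM are given as >50.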
(Formazan colour is commonly taken as a measure of viable cells.)

Experiment [1] has as its system Saccharomyces cerevisiae. Kind of experiment: Inhibition of yeast Hsp70 ATPase assessed as ATP hydrolysis relative to control. The procedure, abridged:
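Purified yeast Hsp70 (Ssa1p) was pre-bound to ATP and run as a single-turnover assay, so that only the hydrolysis step is measured. Compound (300 µM) or DMSO was added at 0 s, and that time was set to zero. Results from multiple experiments were averaged, kinetics were fitted, and the value is the fold change in hydrolysis versus DMSO.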

Experiment [2] concerns Saccharomyces cerevisiae. Kind of experiment: Inhibition of SV40 T antigen-stimulated Hsp70 ATPase in yeast assessed as ATP hydrolysis relative to control. The procedure, abridged: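 Yeast Ssa1p was pre-bound to ATP and run as a single-turnover assay with purified SV40 TAg (0.4 µM). Compound (300 µM) or DMSO was added at 60 s, and that time was set to zero. Runs were averaged over multiple experiments, kinetics were fitted, and the value is the fold change in TAg-stimulated ATP hydrolysis versus DMSO.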

A further experiment relates to MCF7. Kind of experiment: Antiproliferative activity against human MCF7 cells after 96 hrs by MTS assay. The format is functional. To be noted: MCF7, 96 h. In a few lines: as §1
Another experiment has as its system HT-29. Kind of experiment: Antiproliferative activity against human HT29 cells after 96 hrs by MTS assay. The format is functional. The following applies: HT-29, 96 h. In a few lines: as §1

The structures appear in SMILES notation. Some results are limits rather than exact numbers.

In general, GI50 refers to the concentration that inhibits growth by half. Lower therefore signals more potent growth inhibition. For `CC(C)(C)NC(=O)C(c1ccc(I)cc1)N(CCN1CCOCC1)C(=O)CCCNC(=O)c1ccccc1` (configuration not stated), the GI50 in the experiment on SK-BR-3, with MCF7 and in the experiment with HT-29 was greater than 50 µM each time. In addition, the Fold change was 1.1 in the experiment with Saccharomyces cerevisiae [1] and -2 with Saccharomyces cerevisiae [2].
On to `CCCCCCN(C(=O)CCCCCN1C(=O)NC(C2CC2)C(C(=O)OCc2ccccc2)=C1C)C(C(=O)NCCCC)c1ccc(OCC(=O)OC)c(C(=O)OC)c1` (configuration not stated), for which the figures for the 50% growth inhibitory concentration (GI50) with SK-BR-3, in the experiment on MCF7 and with HT-29 were 6.2 µM, 6.3 µM and 5.3 µM, respectively. Moreover, the Fold change in the experiment on Saccharomyces cerevisiae [1] was 1.2; with Saccharomyces cerevisiae [2] it was -2.6.
In the case of `CCCCNC(=O)C(c1ccc(-c2ccccc2)cc1)N(CCN1CCOCC1)C(=O)CCCCCN1C(=O)NC(c2ccc([N+](=O)[O-])cc2)C(C(=O)OCc2ccccc2)=C1C` (configuration not stated), in the experiment with SK-BR-3, the 50% growth inhibitory concentration (GI50) is greater than 50 µM. Also, the Fold change with Saccharomyces cerevisiae [1] is 2.3; in the experiment with Saccharomyces cerevisiae [2], -5.
Taken in the same sequence, the figures for `CC1=C(C(=O)OCc2ccccc2)C(c2ccc(-c3ccccc3)cc2)NC(=O)N1CCCCCC(=O)O` (configuration not stated) were greater than 50 µM, 1.1 and -3.5.
Taken in the same sequence, the figures for `CCCCCCN(C(=O)CCCCCN1C(=O)NC(c2ccc(C(F)(F)F)cc2)C(C(=O)OCc2ccccc2)=C1C)C(C(=O)NCCCC)c1ccc(OCC(=O)OC)c(C(=O)OC)c1` (configuration not stated) were greater than 50 µM, 1 and -4.8.
The like results for `CC1=C(C(=O)OCc2ccccc2)C(c2ccccc2-c2ccccc2)NC(=O)N1CCCCCC(=O)O` (configuration not stated) were, in that order, greater than 50 µM, 1 and -5.
`CCCCCCN(C(=O)CCCCCN1C(=O)NC(c2ccc(-c3ccccc3)cc2)C(C(=O)OCc2ccccc2)=C1C)C(C(=O)NCCCC)c1ccc(OCC(=O)OC)cc1` (configuration not stated) came in with a concentration for 50% growth inhibition (GI50) with SK-BR-3 of 48 µM. Moreover, the Fold change in the experiment with Saccharomyces cerevisiae [1] worked out at 1.1; with Saccharomyces cerevisiae [2] it was 1.2.
Taken in the same sequence, the figures for `CC1=C(C(=O)OCc2ccccc2)C(c2ccc(C(C)(C)C)cc2)NC(=O)N1CCCCCC(=O)O` (configuration not stated) were greater than 50 µM, 1 and -3.5.
On to `CCCCCCN(C(=O)CCCCCN1C(=O)NC(c2ccc(C(C)(C)C)cc2)C(C(=O)OCc2ccccc2)=C1C)C(C(=O)NCCCC)c1ccc(OCC(=O)OC)c(C(=O)OC)c1` (configuration not stated), for which, in the experiment on SK-BR-3, the 50% growth inhibitory concentration (GI50) was 29 µM. Also, the Fold change with Saccharomyces cerevisiae [1] is 1.2; with Saccharomyces cerevisiae [2] it was -5.2.
The like results for `CC1=C(C(=O)OCc2ccccc2)C(c2ccccc2)NC(=O)N1CCCCCC(=O)O` (configuration not stated) were, in that order, greater than 50 µM, 1.5 and -1.1.
The like results for `CCCCCCN(C(=O)CCCCCN1C(=O)NC(c2ccc(-c3ccccc3)cc2)C(C(=O)OCc2ccccc2)=C1C)C(C(=O)NCCCC)c1ccc(O)c(C(=O)OC)c1` (configuration not stated) were, in that order, greater than 50 µM, 19.1 and 2.1.
The like results for `CC1=C(C(=O)OCc2ccccc2)C(c2ccc(C3CCCCC3)cc2)NC(=O)N1CCCCCC(=O)O` (configuration not stated) were, in that order, greater than 50 µM, 1.1 and -2.4.
As to `CCCCCCN(C(=O)CCCCCN1C(=O)NC(c2ccc(-c3ccccc3)cc2)C(C(=O)OCc2ccccc2)=C1C)C(C(=O)NCCCC)c1ccccc1` (configuration not stated), the GI50 in the experiment with SK-BR-3 is greater than 50 µM. Besides, the Fold change came to 3.2 in the experiment with Saccharomyces cerevisiae [1] and 1.1 in the experiment with Saccharomyces cerevisiae [2].
As for `CCCCCCN(C(=O)CCCCCN1C(=O)NC(c2ccc(C3CCCCC3)cc2)C(C(=O)OCc2ccccc2)=C1C)C(C(=O)NCCCC)c1ccc(OCC(=O)OC)c(C(=O)OC)c1` (configuration not stated), the GI50 in the experiment with SK-BR-3 is 42 µM. Further, the values for the Fold change with Saccharomyces cerevisiae [1] and in the experiment on Saccharomyces cerevisiae [2] were 2.2 and -1.6, respectively.
The like results for `CC1=C(C(=O)OCc2ccccc2)C(c2ccc(Cl)cc2)NC(=O)N1CCCCCC(=O)O` (configuration not stated) were, in that order, greater than 50 µM, 1.3 and -1.6.
Consider `CCCCCCN(C(=O)CCCCCN1C(=O)NC(c2ccc3ccccc3c2)C(C(=O)OCc2ccccc2)=C1C)C(C(=O)NCCCC)c1ccc(OCC(=O)OC)c(C(=O)OC)c1` (configuration not stated), for which the GI50 with SK-BR-3 is 10 µM. Also, the Fold change is 1 in the experiment with Saccharomyces cerevisiae [1] and -1.1 in the experiment with Saccharomyces cerevisiae [2].
